Values after ≈ are worked out from the molar mass of the structure shown. Active and inactive are the calls of the source. The calls are words filed in the database; no cut-off is given here.

Data set [1] is described as follows: Chemical stability of the compound assessed as paclitaxel release in presence of FBS measured after 5 hrs by HPLC analysis. Type of data set: physicochemical. The settings on record: cattle. The method in brief: (§1)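 Compound solution added to fetal bovine serum (400 µl into 3600 µl) and incubated at 37 °C. At set time points, 100 µl aliquots were quenched with 300 µl acetonitrile and centrifuged 5 min at 10,000 rpm. Supernatant analysed by HPLC for intact prodrug and released paclitaxel.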

Data set [2] is described as follows: Aqueous solubility of the compound. The data set is classed as physicochemical.
Data set [3] relates to HeLa. Nature of the data set: Cytotoxicity against human HeLa cells assessed as cell viability measured after 48 hrs by MTS assay. Type of data set: functional, cell-based. The method in brief: (§2)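 MCF-7 and HeLa cells seeded at 4×10^3 cells/well 24 h before treatment, then exposed to compounds for 48 h or 72 h. Viability measured by MTS assay and IC50 derived; top concentration tested 1 µM.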
In general terms: Tetrazolium assays rely on reduction of a dye to a coloured formazan, in cell work by metabolically active cells.

For data set [4], the system named is MCF7. Nature of the data set: Cytotoxicity against human MCF7 cells assessed as cell viability measured after 48 hrs by MTS assay. The data set is classed as functional, cell-based. To be noted: MCF7, 48 h. The method in brief:
as §2

Data set [5] has as its system MCF7. Nature of the data set: Cytotoxicity against human MCF7 cells assessed as cell viability measured after 72 hrs by MTS assay. Type of data set: functional, cell-based. The settings on record: MCF7, 72 h. The essentials: as §2
A short description of data set [6]: Ratio of aqueous solubility of compound to aqueous solubility of paclitaxel. The data set is classed as physicochemical. To be noted: buffer.
Data set [7] deals with HeLa. Nature of the data set: Cytotoxicity against human HeLa cells assessed as cell viability measured after 72 hrs by MTS assay. Type of data set: functional, cell-based. The method in brief: as §2
For data set [8], the system named is MCF7. Nature of the data set: Cytotoxicity against human MCF7 cells at 1 uM by MTS assay. The data set is classed as functional, cell-based. The method in brief:
as §2

Data set [9] in a line: Chemical stability of the compound assessed as paclitaxel release in presence of FBS measured after 4 hrs by HPLC analysis. Type of data set: physicochemical. To be noted: cattle. The essentials: as §1
Data set [10] deals with HeLa. Nature of the data set: Cytotoxicity against human HeLa cells at 1 uM by MTS assay. Type of data set: functional, cell-based. The method in brief:
as §2

Data set [11] in a line: Chemical stability of the compound assessed as compound degradation in presence of FBS measured after 4 hrs by HPLC analysis. To be noted: cattle. Type of data set: physicochemical. The essentials: as §1
Data set [12] can be described thus: Metabolic stability in mouse plasma assessed as compound degradation at 37 degC measured after 10 hrs. The data set is classed as ADME, cell-free. To be noted: read-out: Drug degradation. The method in brief:
(§3)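 Compound incubated in mouse plasma at 37 °C for up to 48 h. Remaining compound and released paclitaxel measured at intervals, expressed as detected concentration divided by total concentration. In a separate incubation, 10 mM dithiothreitol was added.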

Data set [13] deals with Mus musculus. Kind of data set: Toxicity in mouse allografted with mouse S180 cells assessed as mortality at 25 mg/kg, iv administered 4 time a day post 24 hrs of tumor implantation. To be noted: in vivo. The data set is classed as organism-based, CCRF S-180. The essentials: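 S-180 cells were implanted subcutaneously in mice, 8 per group. Starting 24 h later, dosing was iv every other day for 4 doses, with dose expressed as paclitaxel-equivalent. Prodrug vehicle was 5% glucose. Paclitaxel was given in cremophor/ethanol (50%/50%) diluted 10-fold with 5% glucose. Vehicle controls received 5% glucose. Deaths were counted up to day 10.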

In data set [14] the test system is CCRF S-180. Kind of data set: Antitumor activity against mouse S180 cells allografted in mouse assessed as tumor weight at 25 mg/kg, iv administered 4 time a day post 24 hrs of tumor implantation measured after 10 days (reference value: 7.35g). Type of data set: functional.
Data set [15] has as its system CCRF S-180. Nature of the data set: Antitumor activity against mouse S180 cells allografted in mouse assessed as tumor growth inhibition at 25 mg/kg, iv administered 4 time a day post 24 hrs of tumor implantation measured after 10 days. The data set is classed as functional. To be noted: CCRF S-180, iv, read-out: TGI.
Data set [16] has as its system Mus musculus. Nature of the data set: Toxicity in mouse allografted with mouse S180 cells assessed as change in body weight at 25 mg/kg, iv administered 4 time a day post 24 hrs of tumor implantation measured after 10 days (reference value: -2.8%). Type of data set: organism-based, CCRF S-180. To be noted: in vivo, 240 h.
The test system of another data set is Plasma. Kind of data set: Metabolic stability in mouse plasma assessed as paclitaxel release at 37 degC in presence of dithiotheitol measured after 10 min. Type of data set: ADME, cell-free. The method in brief:
as §3

Data set [17] has as its system Mus musculus. Kind of data set: Acute toxicity in mouse allografted with mouse S180 cells assessed as mouse survival at 90 mg/kg, iv administered 4 times per day post 24 hrs of tumor implantation. Type of data set: organism-based, CCRF S-180. To be noted: in vivo.
The nature of data set [18]: Toxicity in mouse. Type of data set: organism-based. The settings on record: in vivo.
Data set [19] concerns Mus musculus. Kind of data set: Acute toxicity in mouse allografted with mouse S180 cells at 60 mg/kg, iv administered 4 times per day post 24 hrs of tumor implantation measured after 24 hrs. Type of data set: organism-based, CCRF S-180. The settings on record: in vivo.

Take `CC(=O)O[C@H]1C(=O)[C@@]2(C)[C@H]([C@H](OC(=O)c3ccccc3)[C@]3(O)C[C@H](OC(=O)[C@H](OC(=O)CCC(=O)NCCN4CCOCC4)[C@@H](NC(=O)c4ccccc4)c4ccccc4)C(C)=C1C3(C)C)[C@]1(OC(C)=O)CO[C@@H]1C[C@@H]2O`: in data set [1], the Drug metabolism entry is reported as “metabolite_detected”. In data set [2], the concentration in solution (solubility) was 500 µg/mL (≈ 469 µM). In addition, the IC50 (usually the concentration that gives 50% inhibition) was determined as 19.8 nM in the data set on HeLa [3], 4.23 nM with MCF7 [4], 0.74 nM with MCF7 [5] and 14.6 nM with HeLa [7]. In addition, in [6], the Ratio stood at 2000.

Take `CC(=O)O[C@H]1C(=O)[C@@]2(C)[C@H]([C@H](OC(=O)c3ccccc3)[C@]3(O)C[C@H](OC(=O)[C@H](OC(=O)CN4CCOCC4)[C@@H](NC(=O)c4ccccc4)c4ccccc4)C(C)=C1C3(C)C)[C@]1(OC(C)=O)CO[C@@H]1C[C@@H]2O`: the solubility (commonly the dissolved amount per volume that the medium holds) in data set [2] was determined as 100 µg/mL (≈ 102 µM). Further, the IC50 with HeLa [3] came to 49.2 nM; in the data set on MCF7 [4] it was 12 nM; in the data set on MCF7 [5], 3.49 nM; with HeLa [7], 22.9 nM. In addition, the Ratio in data set [6] is given as 400.

As to `CC(=O)O[C@H]1C(=O)[C@@]2(C)[C@H]([C@H](OC(=O)c3ccccc3)[C@]3(O)C[C@H](OC(=O)[C@H](OC(=O)NCCN4CCOCC4)[C@@H](NC(=O)c4ccccc4)c4ccccc4)C(C)=C1C3(C)C)[C@]1(OC(C)=O)CO[C@@H]1C[C@@H]2O`, the outcome in the data set with MCF7 [8] and in the data set with HeLa [10] was inactive. In addition, the Drug metabolism entry in [9] is “metabolite_notdetected”. Also, the concentration in solution in data set [2] (solubility) was 500 µg/mL (≈ 495 µM). The IC50 in the data set with HeLa [3], with MCF7 [4], in the data set on MCF7 [5] and in the data set on HeLa [7] was more than 1000 nM throughout. For the same molecule, the Stability result in [11] is recorded as “Unstable”. Besides, the Ratio in data set [6] came to 2000.

Consider `CC(=O)O[C@H]1C(=O)[C@@]2(C)[C@H]([C@H](OC(=O)c3ccccc3)[C@]3(O)C[C@H](OC(=O)[C@H](OC(=O)OCCSSCC(=O)N[C@H](CC(=O)NCCN4CCOCC4)C(=O)NCCN4CCOCC4)[C@@H](NC(=O)c4ccccc4)c4ccccc4)C(C)=C1C3(C)C)[C@]1(OC(C)=O)CO[C@@H]1C[C@@H]2O`, for which the metabolised at 10 h in [12] is 100%. Further, the values for the Activity entry in the data set on Mus musculus [13], in the data set on CCRF S-180 [14] and in the data set on Mus musculus [16] were “Non-toxic”, 3.43 g and -16.1%, respectively. In data set [2], this molecule registered a solubility of 5000 µg/mL (≈ 3600 µM). The 50% inhibitory concentration (IC50) amounted to 20.6 nM in the data set on HeLa [3], 7.45 nM in the data set on MCF7 [4], 4.07 nM in the data set with MCF7 [5] and 14 nM in the data set on HeLa [7]. In addition, the inhibition in vivo at 25 mg/kg in the data set with CCRF S-180 [15] was 54%. Moreover, the Drug metabolism entry in the data set with Plasma is reported as “metabolite_detected”. Moreover, the Survival in the data set on Mus musculus [17] was 1 weeks. Besides, the Ratio in data set [6] is 20000.

Take `CC(=O)O[C@H]1C(=O)[C@@]2(C)[C@H]([C@H](OC(=O)c3ccccc3)[C@]3(O)C[C@H](OC(=O)[C@H](O)[C@@H](NC(=O)c4ccccc4)c4ccccc4)C(C)=C1C3(C)C)[C@]1(OC(C)=O)CO[C@@H]1C[C@@H]2O` [PACLITAXEL]: the MTD in [18] stood at 30 mg/kg. The figures for the Activity in the data set with CCRF S-180 [14], with Mus musculus [16] and in the data set with Mus musculus [19] were 3.34 g, -28.1% and “Toxic”, respectively. The 50% inhibitory concentration (IC50) with HeLa [3] stood at 23.3 nM; in the data set on MCF7 [4], 3.1 nM; with MCF7 [5] it was 1.25 nM; in the data set with HeLa [7] it was 12.6 nM. For the same molecule, the inhibition in vivo at 25 mg/kg in the data set with CCRF S-180 [15] was 56%.

Values taken from ChEMBL document CHEMBL3822413, “Design, synthesis, and evaluation of water-soluble morpholino-decorated paclitaxel prodrugs with remarkably decreased toxicity” (Bioorg Med Chem Lett, 2016).
